# Measurements collected from several papers.
# Lines come from different studies, so protocols differ.
# Target: Ephrin type-B receptor 2 (EPHB2, Homo sapiens, UniProt P29323)
# One construct used (P29323 19-1055): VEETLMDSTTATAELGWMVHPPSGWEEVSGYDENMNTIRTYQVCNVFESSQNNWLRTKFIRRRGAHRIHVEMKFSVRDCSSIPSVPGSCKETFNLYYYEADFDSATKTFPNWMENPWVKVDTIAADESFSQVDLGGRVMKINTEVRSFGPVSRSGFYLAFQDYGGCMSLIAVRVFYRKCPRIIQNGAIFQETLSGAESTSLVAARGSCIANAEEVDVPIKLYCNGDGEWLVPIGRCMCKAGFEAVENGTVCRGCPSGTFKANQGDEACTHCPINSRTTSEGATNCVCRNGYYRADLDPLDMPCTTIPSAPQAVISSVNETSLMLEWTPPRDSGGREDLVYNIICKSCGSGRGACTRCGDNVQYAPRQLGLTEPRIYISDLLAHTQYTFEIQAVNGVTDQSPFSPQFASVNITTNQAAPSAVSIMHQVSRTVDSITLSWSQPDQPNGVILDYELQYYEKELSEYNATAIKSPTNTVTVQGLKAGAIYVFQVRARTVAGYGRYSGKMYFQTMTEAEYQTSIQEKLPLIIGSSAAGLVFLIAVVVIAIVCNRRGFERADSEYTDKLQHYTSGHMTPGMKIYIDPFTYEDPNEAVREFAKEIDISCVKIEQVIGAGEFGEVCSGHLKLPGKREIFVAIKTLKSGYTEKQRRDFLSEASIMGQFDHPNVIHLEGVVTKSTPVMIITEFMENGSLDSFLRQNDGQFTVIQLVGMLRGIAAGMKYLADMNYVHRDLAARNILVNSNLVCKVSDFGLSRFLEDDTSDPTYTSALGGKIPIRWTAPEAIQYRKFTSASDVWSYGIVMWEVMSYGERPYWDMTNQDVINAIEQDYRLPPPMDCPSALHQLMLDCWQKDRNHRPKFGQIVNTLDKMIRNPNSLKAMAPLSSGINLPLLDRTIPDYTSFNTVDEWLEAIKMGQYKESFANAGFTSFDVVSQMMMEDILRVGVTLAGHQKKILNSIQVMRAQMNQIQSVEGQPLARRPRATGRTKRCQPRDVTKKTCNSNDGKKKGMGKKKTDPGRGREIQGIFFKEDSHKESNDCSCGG
Compound,effect on,mode,method,tested at,measurement,result
c1ccc(CNc2nc(N3CCOc4ccccc43)nc3c2CCCC3)cc1,target engagement in cells,inhibitor,chemoproteomics,20 mM,inhibition,2.6%
CN(C)c1ccc(C=C2C(=O)Nc3ccccc32)cc1,cell-free assay,,,0.5 µM,remaining signal,86.5%
O=C(Nc1ccc(Oc2ccc(F)cc2)cc1)N1CCc2ncccc2[C@H]1c1ccc(F)cc1,cell-free assay,,competition with immobilised ligand,1 µM,remaining binding,91%
Cc1ccc(NC(=O)c2ccc(CN3CCN(C)CC3)cc2)cc1Nc1nc(-c2cccnc2)cs1,cell-free assay,,,0.5 µM,remaining signal,95.3%
CCCCNc1ncc2c(-c3ccc(F)cc3)nn(C[C@H]3CC[C@H](N)CC3)c2n1,target engagement in cells,inhibitor,chemoproteomics,20 mM,inhibition,94.8%
FC(F)c1nc2ccccc2n1-c1nc(N2CCOCC2)nc(N2CCOCC2)n1,enzyme activity,inhibitor,,10 µM,remaining activity,106%
Cc1ccc(NC(=O)c2ccc(C)c(C(F)(F)F)c2)cc1C#Cc1nn(C2CCC(O)CC2)c2ncnc(N)c12 (stereo not drawn),cell-free assay,,,10 µM,remaining signal,-1%
COc1cc2ncnc(Nc3ccc(Oc4ccccc4)c(C)c3C)c2cc1OC,enzyme activity,inhibitor,,1 µM,inhibition,6%
CNC(=O)Nc1ccc2c(c1)[C@@]1(CC2)OC(=O)N(CC(=O)N(Cc2ccc(F)cc2)[C@@H](C)C(F)(F)F)C1=O,cell-free assay,,competition with immobilised ligand,1 µM,remaining binding,87%
COc1cc(Cl)c(C(=O)N[C@@H](CN[C@H]2CC[C@@H](N)CC2)Cc2ccc(C#N)cc2)cc1-c1ccc(CN[C@H](C)c2ccc(C)cc2)o1,enzyme activity,inhibitor,,1 µM,remaining activity,123%
COc1cc(/C=C/C(=O)CC(=O)/C=C/c2ccc(O)c(OC)c2)ccc1O,enzyme activity,inhibitor,,1 µM,activity vs control,111%
CC(C)(O)[C@H]1CC[C@H](Nc2ccc3ncc(-c4cccc(C(F)(F)F)c4)n3n2)CC1,enzyme activity,inhibitor,,1 µM,remaining activity,93.5%
O=C(Nc1cccnn1)N1CCC(=Cc2cccc(Oc3ccc(C(F)(F)F)cn3)c2)CC1,cell-free assay,,competition with immobilised ligand,1 µM,remaining binding,100%
CN1CC(Oc2cnc(C#N)cc2-c2ccn3nc(NC(=O)C4CC4)cc3c2)C1,enzyme activity,inhibitor,,1 µM,inhibition,4%
O=C(Nc1cnn(-c2csc(C(=O)NC3COC3)c2)c1)Nc1c(F)cccc1Cl,enzyme activity,inhibitor,,5 µM,remaining activity,99.9%
Cc1nc(C2CCN(C(=O)c3ccc(OC(F)(F)F)cc3N)CC2)c2ncc(N3CCN(C)CC3)cc2n1,cell-free assay,,competition with immobilised ligand,1 µM,remaining binding,100%
CN(C)C1CCN(CC#Cc2nn(C3CCCC3)c3nc(NCc4ccccc4)ncc23)C1 (stereo not drawn),enzyme activity,inhibitor,FRET,0.1 µM,inhibition,3%
Cc1cnc(NC2CCOCC2)nc1-n1cnc(C(=O)NC(CN)c2cc(F)cc(Cl)c2)c1 (stereo not drawn),enzyme activity,inhibitor,radiometric,1 µM,remaining activity,96%
CC(=O)c1c(NS(C)(=O)=O)c2cc(-c3ccc(Cl)cc3)c(-c3ccc(Cl)cc3Cl)nc2n(C)c1=O,cell-free assay,,competition with immobilised ligand,1 µM,remaining binding,100%
COc1ccc(COc2ccc(Cc3cnc(N)nc3N)cc2OC)cc1,cell-free assay,,,0.5 µM,remaining signal,87.4%
COc1cc(Nc2cnc(C#N)c(O[C@H](C)CN(C)C)n2)ncc1-c1cnn(C)c1,enzyme activity,inhibitor,radiometric,1 µM,remaining activity,110%
CC(C)(C)c1nc2c(s1)c1nc(N)ncc1c1ccc(NS(=O)(=O)c3c(F)cccc3F)c(F)c12,enzyme activity,inhibitor,radiometric,1 µM,remaining activity,91%
Cc1ccc(Nc2nccc(N(C)c3ccc4c(C)n(C)nc4c3)n2)cc1S(N)(=O)=O,enzyme activity,inhibitor,,10 µM,inhibition,44%
CCC(=O)N[C@@H]1CC[C@H](C(=O)N(C)c2ccc(-c3nc4ccccc4o3)cc2)C1,cell-free assay,,competition with immobilised ligand,1 µM,remaining binding,82%
N#CCCc1ccc2c(c1)-c1[nH]c3ccc([N+](=O)[O-])cc3c1CC(=O)N2,cell-free assay,,,0.5 µM,remaining signal,98.5%
C[C@H](c1ccnc(Nc2nc3ccc(-c4cc(N(C)C)ncn4)cc3[nH]2)c1)N1CCN(C(=O)CC(F)(F)F)CC1,cell-free assay,,competition with immobilised ligand,0.1 µM,remaining binding,93%
Oc1cccc(-c2nc(N3CCOCC3)c3oc4ncccc4c3n2)c1,enzyme activity,inhibitor,,10 µM,remaining activity,105%
CN(C)c1ncnc(-c2ccc3nc(Nc4cc(CN5CCN(C(=O)CC(F)(F)F)CC5)ccn4)[nH]c3c2)c1Cl,cell-free assay,,competition with immobilised ligand,1 µM,remaining binding,100%
CCN(CC)CCNC(=O)c1c(C)[nH]c(/C=C2\C(=O)Nc3ccc(F)cc32)c1C,enzyme activity,inhibitor,,0.3 µM,inhibition,2%
CCOc1cc(-c2nncn2C)ccc1Nc1ncc2cc(C)nc(NCC(C)(C)C)c2n1,enzyme activity,inhibitor,FRET,1 µM,inhibition,< 15%
